# Assay results gathered from unrelated publications.
# Each line is one published result; the experiments were not run side by side.
# Target: Kappa-type opioid receptor (OPRK1, Homo sapiens, UniProt P41145)
# Effect on: ligand displacement
# Concentration: 10 µM
Structure (SMILES),test,setting,inhibition [%]
Clc1ccc2c(C3CCN(CCc4c[nH]c5ccccc45)CC3)c[nH]c2c1,radioligand,,79
COc1ccc(C(=O)NCc2cc(C(C)C)no2)cc1OC1CCN(C)CC1,radioligand,,22
c1ccc(C(NCCNC(c2ccccc2)c2ccccc2)c2ccccc2)cc1,,,88
C[C@@H]1C[C@H]2O[C@@H]2/C=C\C=C\C(=O)Cc2c(Cl)c(O)cc(O)c2C(=O)O1,radioligand,cell membranes,-56
COCc1c(-c2cc3cc(C)cc(OC)c3s2)c2c(N)ncnn2c1CN1CCNC(=O)C1,radioligand,,17
C[C@@H]1N=C(c2ccccc2F)c2cc(Br)ccc2-n2cnc(C(=O)O)c21,radioligand,,62.8
CCc1ccccc1C(=O)Nc1n[nH]c2c(C)c(F)c(C3C(C#N)=C(C)N(C)C(C)=C3C#N)cc12,,,16.1
CC(C)N1CCC[C@H]1CNC(=O)c1cn(C2CCCC2)c(=O)c2c1c1ccccc1n2C,radioligand,,5
c1ccc(C2CCN(c3cnc4c(N5CCOCC5)nccn34)CC2)cc1,,,6.44
C[C@H](C(=O)N[C@H]1COc2ccccc2[C@@H]1S(C)(=O)=O)c1ccc(F)cc1,,,1
